pIC50: −log10 of the molar value. The source made the active and inactive calls. No cut-off for these calls is given here.
How the values were obtained:
B16-F10 [1] = experiment: Cytotoxicity against mouse B16F10 cells at 100 uM after 24 hrs by MTT assay relative to control; assay type: functional
Method in brief: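 Single-concentration screen in which B16-F10 cells (1 × 10⁵) were exposed to 100 µM compound for 24 h. Viability was read by MTT, with control optical density set as 100%. Three experiments in triplicate, mean ± S.E.M.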

B16-F10 [2] = experiment: Induction of apoptosis in mouse B16F10 cells assessed as DNA fragmentation at IC50 after 24 hrs by gel electrophoresis; assay type: functional, cell-based
Method in brief: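 DNA ladder assay: 5 × 10⁵ B16-F10 cells were treated for 24 h with each compound at its cell-viability IC50 (DMSO 0.1% final). DNA was ethanol-precipitated, RNase A-treated at 37 °C for 1 h, run on 1.5% agarose and stained with ethidium bromide.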

B16-F10 [3] = experiment: Cytotoxicity against mouse B16F10 cells after 72 hrs by MTT assay; assay type: functional, cell-based; settings: B16-F10, 72 h
Method in brief: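 MTT viability assay on B16-F10 cells seeded at 1 × 10⁴ cells/well. Compounds were dissolved in DMSO (0.1% final) and tested over 0–40 µM for 72 h at 37 °C in triplicate. MTT was added for 3 h and formazan dissolved in acidified isopropanol (HCl 0.04 M). Absorbance read at 540 nm. IC50 taken from concentration–response curves against untreated control.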

B16-F10 [4] = experiment: Induction of necrosis in mouse B16F10 cells assessed as alteration in ATP level up to 100 uM after 24 hrs by bioluminescent assay; assay type: functional, cell-based
Method in brief: (§1)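 Intracellular ATP was measured by luciferin–luciferase bioluminescence. About 3 × 10⁵ B16-F10 cells were exposed to 0–100 µM compound for 24 h, pelleted, and extracted with 1.25% trichloroacetic acid on ice for 30 min. Extracts were neutralized with Tris-acetate 1 M pH 7.5 and diluted 4-fold before reading. Three experiments in triplicate.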

B16-F10 [5] = experiment: Induction of apoptosis in mouse B16F10 cells assessed as decrease in total glutathione level up to 100 uM after 24 hrs by glutathione reductase method; assay type: functional, cell-based
Method in brief: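 About 3 × 10⁵ B16-F10 cells were treated with 0–100 µM compound for 24 h. A mitochondria-enriched fraction was prepared by centrifugation after homogenization in Tris-sucrose buffer and sonication. Total glutathione (GSH + GSSG) was assayed by the glutathione reductase/DTNB/NADPH method in phosphate buffer 100 mM pH 7.4. Absorbance at 412 nm was read every minute for 5 min against a GSH standard curve.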

B16-F10 [6] = experiment: Induction of apoptosis in mouse B16F10 cells assessed as decrease in ATP level after 24 hrs by bioluminescent assay; assay type: functional, cell-based; method in brief: as §1

| Compound | Activity (B16-F10 [1]) | also measured |
| --- | --- | --- |
| COc1cc(OC)c(C(=O)/C=C/c2ccc([N+](=O)[O-])cc2)c(O)c1Br | inactive | – |
| COc1cc(OC)c(C(=O)/C=C/c2ccccc2Cl)c(O)c1Br | inactive | – |
| COc1cc(C(=O)/C=C/c2ccc3ccccc3c2)ccc1O | inactive | – |
| CCCCOc1ccc(/C=C/C(=O)c2c(OC)cc(OC)c(Br)c2O)cc1 | inactive | – |
| COc1cc(O)c(C(=O)/C=C/c2cccc([N+](=O)[O-])c2)c(OC)c1 | inactive | – |
| COc1cc(OC)c(C(=O)/C=C/c2ccccc2C(=O)O)c(O)c1Br | 50% | Activity (B16-F10 [2]): inactive; pIC50 (B16-F10 [3]): 4.52; Activity (B16-F10 [4]): inactive |
| COc1cc(OC)c(C(=O)/C=C/c2c(OC)cccc2OC)c(O)c1Br | inactive | – |
| O=C(/C=C/c1ccc2ccccc2c1)c1ccccc1O | inactive | – |
| O=C(/C=C/c1cccc2ccccc12)c1ccccc1O | 75.2% | Activity (B16-F10 [5]): Active; Activity (B16-F10 [2]): Active; Activity (B16-F10 [6]): Dose-dependent effect; pIC50 (B16-F10 [3]): 4.77 |
| O=C(/C=C/c1cccc2ccccc12)c1cccc(O)c1 | 97.7% | Activity (B16-F10 [5]): Active; Activity (B16-F10 [2]): Active; Activity (B16-F10 [6]): Dose-dependent effect; pIC50 (B16-F10 [3]): 4.92 |
| COc1ccc(/C=C/C(=O)c2c(OC)cc(OC)c(Br)c2O)cc1 | inactive | – |
| COc1cc(O)c(C(=O)/C=C/c2cccc(Cl)c2)c(OC)c1 | inactive | – |
| COc1cc(O)c(C(=O)/C=C/c2cccc3ccccc23)c(OC)c1 | inactive | – |

Reference: ChEMBL document CHEMBL1137752, “Hydroxychalcones induce apoptosis in B16-F10 melanoma cells via GSH and ATP depletion” (Eur J Med Chem, 2009)
